Experimental data as given in ChEMBL document CHEMBL1157794, “Discovery of N-[(4R)-6-(4-chlorophenyl)-7-(2,4-dichlorophenyl)-2,2-dimethyl-3,4-dihydro-2H-pyrano[2,3-b]pyridin-4-yl]-5-methyl-1H-pyrazole-3-carboxamide (MK-5596) as a novel cannabinoid-1 receptor (CB1R) inverse agonist for the treatment of obesity” (J Med Chem, 2010).
Values belong to the compound of their own block, whether it stands above or below them.

Experiments:
[1] = Half life in Sprague-Dawley rat at 1 mg/kg, iv and 2 mg/kg, po; format: ADME, organism-based; conditions: in vivo
Summary of the method: (§1)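 Male Sprague-Dawley rats dosed 1 mg/kg iv and 2 mg/kg po; male beagle dogs and rhesus monkeys 0.2 mg/kg iv and 0.4 mg/kg po. Iv vehicle EtOH/PEG400/water 20:50:30 (rat) or 20:40:40 v/v/v (dog, monkey); oral vehicle Imwitor 742/Tween-80 1:1 w/w. Clearance, Vdss, t1/2, Cmax, F and dose-normalized oral AUC derived.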

[2] = Bioavailability in Sprague-Dawley rat at 1 mg/kg, iv and 2 mg/kg, po; format: ADME, organism-based; conditions: in vivo; summary of the method: as §1
[3] = Ratio of drug level in brain to plasma in wild type MDR1a-expressing mouse at 1 mg/kg, iv measured after 4 hrs; format: ADME, organism-based; set-up: dose 1 mg/kg, route intravenous; conditions: brain and plasma, read-out: BPR
Summary of the method: (§2)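 Single iv dose of 1 mg/kg given to wild-type and P-gp deficient CF-1 mice. Parent levels in plasma and brain determined 4 h postdose. Brain-to-plasma ratio calculated from these levels.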

[4] = Plasma clearance in rhesus monkey at 0.4 mg/kg, po; format: ADME, organism-based, Macaca mulatta; set-up: dose 0.4 mg/kg, route oral
Summary of the method: (§3)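 Male Sprague-Dawley rats received 1 mg/kg iv and 2 mg/kg po. Male beagle dogs and rhesus monkeys received 0.2 mg/kg iv and 0.4 mg/kg po. The iv solution was EtOH/PEG400/water, 20:50:30 v/v/v for rats and 20:40:40 v/v/v for dogs and monkeys. The oral solution was Imwitor742/Tween-80 (1:1 w/w) for all species.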

[5] = Drug level in diet-induced obese rat plasma at 0.3 mg/kg, po measured after 18 hrs of last dose on day 13; format: ADME, organism-based; set-up: dose 0.3 mg/kg, route oral; conditions: read-out: Drug uptake
Summary of the method: (§4)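 At end of 13-day chronic efficacy study in DIO rats dosed orally at 0.3 mg/kg, plasma and brain drug levels measured 18 h after last dose.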

[6] = Drug level in diet-induced obese rat brain at 0.3 mg/kg, po measured after 18 hrs of last dose on day 13; format: ADME, organism-based; set-up: dose 0.3 mg/kg, route oral; conditions: read-out: Drug uptake; summary of the method: as §4
[7] = Ratio of drug level in brain to plasma in diet-induced obese rat at 0.3 mg/kg, po measured after 18 hrs of last dose on day 13; format: ADME, organism-based; set-up: dose 0.3 mg/kg, route oral; conditions: brain and plasma, read-out: BPR
Summary of the method: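 DIO rats dosed daily for 13 days at 0.3 mg/kg in the chronic efficacy study. Plasma and brain levels determined 18 h after the last dose. Brain/plasma exposure ratio calculated.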

[8] = Drug level in diet-induced obese rat plasma at 0.3 mg/kg, po measured after 24 hrs of last dose on day 13; format: ADME, organism-based; set-up: dose 0.3 mg/kg, route oral; conditions: read-out: Drug uptake
Summary of the method: (§5)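 Separate parallel 13-day pharmacokinetic study in DIO rats at 0.3 mg/kg; plasma and brain levels determined 24 h after last dose.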

[9] = Drug level in diet-induced obese rat brain at 0.3 mg/kg, po measured after 24 hrs of last dose on day 13; format: ADME, organism-based; set-up: dose 0.3 mg/kg, route oral; conditions: read-out: Drug uptake; summary of the method: as §5
[10] = Ratio of drug level in brain to plasma in diet-induced obese rat at 0.3 mg/kg, po measured after 24 hrs of last dose on day 13; format: ADME, organism-based; set-up: dose 0.3 mg/kg, route oral; conditions: brain and plasma, read-out: BPR
Summary of the method: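 Separate 13-day parallel pharmacokinetic study in DIO rats at 0.3 mg/kg. Plasma and brain exposures determined 24 h after the last dose. Brain/plasma ratio calculated.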

[11] = Metabolic stability in bile-duct cannulated rat bile assessed as compound remaining at 2 mg/kg, po up to 72 hrs; format: ADME, organism-based; set-up: dose 2 mg/kg, route oral; conditions: read-out: Stability
Summary of the method: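 [3H]-labelled compound formulated in Imwitor 742/Tween-80 (1:1), given orally at 2 mg/kg to bile duct-cannulated rats; bile, feces and urine collected over 72 h; radioactivity recovery and radioprofiles of parent and metabolites determined.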

[12] = Drug level in wild type MDR1a-expressing mouse plasma at 1 mg/kg, iv measured after 4 hrs; format: ADME, organism-based; set-up: dose 1 mg/kg, route intravenous; conditions: read-out: Drug uptake
Summary of the method: (§6)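 Single iv 1 mg/kg to wild-type and P-gp deficient CF-1 mice; parent levels in plasma and brain measured 4 h postdose; brain/plasma ratio calculated.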

[13] = Drug level in wild type MDR1a-expressing mouse brain at 1 mg/kg, iv measured after 4 hrs; format: ADME, organism-based; set-up: dose 1 mg/kg, route intravenous; conditions: read-out: Drug uptake; summary of the method: as §6
[14] = Drug level in P-gp deficient CF1 mouse plasma at 1 mg/kg, iv measured after 4 hrs; format: ADME, organism-based; set-up: dose 1 mg/kg, route intravenous; conditions: read-out: Drug uptake; summary of the method: as §6
[15] = Drug level in P-gp deficient CF1 mouse brain at 1 mg/kg, iv measured after 4 hrs; format: ADME, organism-based; set-up: dose 1 mg/kg, route intravenous; conditions: read-out: Drug uptake; summary of the method: as §6
[16] = Ratio of drug level in brain to plasma in P-gp deficient CF1 mouse at 1 mg/kg, iv measured after 4 hrs; format: ADME, organism-based; set-up: dose 1 mg/kg, route intravenous; conditions: brain and plasma, read-out: BPR; summary of the method: as §2
[17] = Plasma clearance in Sprague-Dawley rat at 1 mg/kg, iv and 2 mg/kg, po; format: ADME, organism-based; summary of the method: as §3
[18] = Volume of distribution at steady state in Sprague-Dawley rat at 1 mg/kg, iv and 2 mg/kg, po; format: ADME, organism-based; conditions: in vivo, read-out: Vdss; summary of the method: as §3
Rattus norvegicus = experiment: Dose normalized AUC in Sprague-Dawley rat assessed as per mg of plasma protein at 2 mg/kg, po; format: ADME, organism-based; set-up: dose 2 mg/kg, route oral; conditions: in vivo
[19] = Cmax in Sprague-Dawley rat at 1 mg/kg, iv and 2 mg/kg, po; format: ADME, organism-based; conditions: in vivo; summary of the method: as §1
[20] = Plasma clearance in Beagle dog at 0.2 mg/kg, iv; format: ADME, organism-based, Canis lupus familiaris; set-up: dose 0.2 mg/kg, route intravenous; summary of the method: as §3
[21] = Volume of distribution at steady state in Beagle dog at 0.2 mg/kg, iv; format: ADME, organism-based, Canis lupus familiaris; set-up: dose 0.2 mg/kg, route intravenous; conditions: in vivo, read-out: Vdss; summary of the method: as §3
[22] = Half life in Beagle dog at 0.2 mg/kg, iv; format: ADME, organism-based, Canis lupus familiaris; set-up: dose 0.2 mg/kg, route intravenous; conditions: in vivo; summary of the method: as §1
[23] = Bioavailability in Beagle dog at 0.2 mg/kg, iv; format: ADME, organism-based, Canis lupus familiaris; conditions: in vivo; summary of the method: as §1
Rhesus monkey [24] = experiment: Volume of distribution at steady state in rhesus monkey at 0.4 mg/kg, po; format: ADME, organism-based, Macaca mulatta; set-up: dose 0.4 mg/kg, route oral; conditions: in vivo; summary of the method: as §3
[25] = Half life in rhesus monkey at 0.4 mg/kg, po; format: ADME, organism-based, Macaca mulatta; set-up: dose 0.4 mg/kg, route oral; conditions: in vivo; summary of the method: as §1
[26] = Cmax in rhesus monkey at 0.4 mg/kg, po; format: ADME, organism-based, Macaca mulatta; set-up: dose 0.4 mg/kg, route oral; conditions: in vivo; summary of the method: as §1
[27] = Oral bioavailability in rhesus monkey at 0.4 mg/kg; format: ADME, organism-based, Macaca mulatta; conditions: in vivo; summary of the method: as §3
Rhesus monkey [28] = experiment: Dose normalized AUC in rhesus monkey at 0.4 mg/kg, po; format: ADME, organism-based, Macaca mulatta; set-up: dose 0.4 mg/kg, route oral; conditions: in vivo; summary of the method: as §1
[29] = Plasma concentration in dog at 1 mg/kg, iv administered for 30 mins; format: ADME, organism-based, Canis lupus familiaris; set-up: dose 1 mg/kg, route intravenous
Summary of the method: (§7)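 Anesthetized dogs given iv infusions, each spread evenly over 30 min, at rising cumulative doses of 1, 3 and 10 mg/kg. Peak plasma levels were measured during each dose. Arterial pressure, heart rate and ECG intervals (PR, QRS, QTc) were monitored against vehicle-treated dogs.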

[30] = Plasma concentration in dog at 3 mg/kg, iv administered for 30 mins; format: ADME, organism-based, Canis lupus familiaris; set-up: dose 3 mg/kg, route intravenous; summary of the method: as §7
[31] = Plasma concentration in dog at 10 mg/kg, iv administered for 30 mins; format: ADME, organism-based, Canis lupus familiaris; set-up: dose 10 mg/kg, route intravenous; summary of the method: as §7
[32] = Cmax in Beagle dog at 0.4 mg/kg, po; conditions: in vivo
Canis familiaris = experiment: Dose normalized AUC in Beagle dog at 0.4 mg/kg, po; conditions: in vivo

half-life [1]: 1.9 h
bioavailability [2]: 1%
Structure (SMILES): CC1(C)C[C@@H](NC(=O)c2ccccc2O)c2cc(-c3ccc(Cl)cc3)c(-c3ccc(Cl)cc3Cl)nc2O1

half-life [1]: 7.4 h
bioavailability [2]: 5%
Structure (SMILES): CC1(C)C[C@@H](NC(=O)c2ccccc2N)c2cc(-c3ccc(Cl)cc3)c(-c3ccc(Cl)cc3Cl)nc2O1

Kp at 4 h [3]: 0.66
CL/F [4]: 2.3 mL/min/kg
concentration at 18 h [5]: 180 nM
concentration at 18 h [6]: 110 nM
Kp at 18 h [7]: 0.63
concentration at 24 h [8]: 135 nM
concentration at 24 h [9]: 74 nM
Kp at 24 h [10]: 0.55
remaining at 72 h [11]: 30%
concentration at 4 h [12]: 410 nM
concentration at 4 h [13]: 270 nM
concentration at 4 h [14]: 300 nM
concentration at 4 h [15]: 1400 nM
Kp at 4 h [16]: 4.66
clearance [17]: 4.5 mL/min/kg
Vd [18]: 3 L/kg
half-life [1]: 8.5 h
bioavailability [2]: 91%
AUC (Rattus norvegicus): 11 µM·kg·h/mg
Cmax [19]: 1030 nM
clearance [20]: 1.1 mL/min/kg
Vd [21]: 5.7 L/kg
half-life [22]: 60 h
bioavailability [23]: 65%
Vdss (Rhesus monkey [24]): 2.4 L/kg
half-life [25]: 15 h
Cmax [26]: 90 nM
bioavailability [27]: 46%
AUC (Rhesus monkey [28]): 6.1 µM·kg·h/mg
concentration at 0.5 h [29]: 1630 nM
concentration at 0.5 h [30]: 3260 nM
concentration at 0.5 h [31]: 6960 nM
Cmax [32]: 150 nM
AUC (Canis familiaris): 18 µM·kg·h/mg
Structure (SMILES): Cc1cc(C(=O)N[C@@H]2CC(C)(C)Oc3nc(-c4ccc(Cl)cc4Cl)c(-c4ccc(Cl)cc4)cc32)n[nH]1

Structure (SMILES): CC1(C)CC(NC(=O)CC(O)C(F)(F)F)c2cc(-c3ccc(Cl)cc3)c(-c3ccc(Cl)cc3Cl)nc2O1 (racemic) [N-[6-(4-CHLOROPHENYL)-7-(2,4-DICHLOROPHENYL)-2,2-DIMETHYL-3,4-DIHYDRO-2H-PYRANO[2,3-B]PYRIDINE-4-YL]-4,4,4-TRIFLUORO-3-HYDROXYBUTANAMIDE (DIASTEREOMERIC MIX)]
half-life [1]: 8.2 h
bioavailability [2]: 41%

Structure (SMILES): CC(O)C(=O)NC1CC(C)(C)Oc2nc(-c3ccc(Cl)cc3Cl)c(-c3ccc(Cl)cc3)cc21 (single isomer, unassigned)
half-life [1]: 7.9 h
bioavailability [2]: 100%
